# An excerpt weighted towards active compounds, which were near 2.2% of everything screened.
# MT1-MMP act inh = blocks activation of human MT1-MMP | P50281 | HT1080 RFP-PRO-GFP cells, GFP/RFP ratio fluorescence, overnight; percent of plate control window, DMSO zero | GFP/RFP ratio change, % at 20 µM | 360,000 tested, 0.061% active | AID 651647;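 active = GFP/RFP ratio change of at least 30% with cell ATP level not reduced by more than half and red fluorescence within 50% of control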
#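 Assay system: RFP-PRO-GFP reporter HT1080 cells; read-out basis: GFP/RFP fluorescence ratio; benchmarks: DMSO wells and RFP-L50D-GFP cells; doses: 20 µM single dose, 1% DMSO; schedule: overnight cell settling, then overnight compound exposure, 37 °C, 5% CO2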
# proKLK7 act = proKLK7 (human) activation, primary screen | P49862 | purified proKLK7, EDANS-DABCYL substrate fluorescence; 100% is mature enzyme control, 0% vehicle | activation, % at 7 µM | 370,000 tested, 0.9% active;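 active = activation above the mean of all tested compounds plus 3 SD, computed per campaign excluding outliers beyond control limits, cut at about 13% in these data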
# Target sequence (P49862 whole entry, looked up): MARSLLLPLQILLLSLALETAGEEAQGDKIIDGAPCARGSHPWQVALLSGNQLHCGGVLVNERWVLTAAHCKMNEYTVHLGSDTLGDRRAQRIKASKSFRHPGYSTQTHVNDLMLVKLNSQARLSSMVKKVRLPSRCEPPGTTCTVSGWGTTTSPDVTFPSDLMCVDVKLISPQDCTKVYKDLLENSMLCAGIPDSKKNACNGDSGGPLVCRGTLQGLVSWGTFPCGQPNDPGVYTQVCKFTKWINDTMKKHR
# SKN-1 block = inhibitors of C. elegans SKN-1; C. elegans VP596 Pgst-4::GFP/RFP ratio, acrylamide-induced, 24 h; AID 624304; 360,000 tested, 0.49% active; inhibition, % at 21.8 µM;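 active = interference check ratio from 0.5 to 1.5 plus GFP to RFP signal ratio inhibition reaching or exceeding a fixed threshold, cut at about 30% in these data, passing the limit was not always enough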
# Neddylation inh = blocks human cullin neddylation; 360,000 tested, 0.58% active; calls only at 25 µM; TR-FRET cullin neddylation, biochemical; in the data active = inhibition above about 36%
# DDE Tn6 FP inh = disrupts Tn6 cyclic peptide binding to fibrin D-Dimer-E complex; P02675; Fibrin DD(E) TRITC-Tn6 fluorescence polarization displacement; inhibition, % at 8.3 µM; 370,000 tested, 0.21% active; AID 720509;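 active = inhibition above a per-campaign cutoff: mean of compounds within control limits plus 3 SD, cut at about 15% in these data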
# DDE Tn7 FP inh = DD(E)-Tn7 binding inhibition, primary FP screen | P02675 | FP displacement of FITC-Tn7 peptide from fibrin DD(E); 0% = median of compound wells per plate | inhibition, % at 8.3 µM | 370,000 tested, 0.13% active;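 active = inhibition above the mean of compounds falling within the control limits plus 3 SD of them, cut at about 14% in these data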
#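 system = human fibrin DD(E) protein | quantity = DD(E) 2 µM final | medium = Tris/NaCl/CaCl2 buffer, pH 7.8 | also added = labelled Tn7 tracer, 0.1 µM | compound dosing = single point at 8.3 µM | timing = compound with protein 10 min, then 3 h after probe, room temperature | signal = FP measurement | benchmarks = Aha-Tn7 high control | repeats = one replicate per compound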
# Hits are given with their value; 0 = inactive; - = no result shown; + = active, no number.
SMILES,MT1-MMP act inh,proKLK7 act,SKN-1 block,Neddylation inh,DDE Tn6 FP inh,DDE Tn7 FP inh
COc1ccc(C(C(=O)NCc2ccccc2)N(C(=O)c2snc(C(N)=O)c2N)c2ccccc2OC)cc1OC (stereo unspecified),0,0,0,+,0,0
NC(=O)C1CCN(C(=O)C(=O)c2cn(CC(=O)N3CCCC3)c3ccccc23)CC1,0,0,0,0,0,0
CC(=O)NC(Cc1ccc(C)cc1)C(=O)NC1CCN(C(=O)NCc2ccccc2)CC1 (stereo unspecified),0,0,0,0,0,0
O=C1CCCC2=C1Sc1ccc(Cl)cc1N2,0,0,0,0,0,0
CSc1nnc(-c2cccn(Cc3cccc(Cl)c3)c2=O)o1,0,0,0,-,0,0
Clc1ccc(OCc2cnc(Cl)s2)cc1,0,0,61.3,0,0,0
Cc1cc(C)c2c(N)c(C(=O)NCc3ccco3)sc2n1,0,0,0,-,0,0
Cc1cc2c(c(SCC(=O)NCc3ccc(Cl)cc3)n1)C(=O)OC2,0,0,0,0,0,0
COC(=O)c1cc(NC(=O)c2c(-c3c(Cl)cccc3Cl)noc2C)ccc1N1CCOCC1,0,0,0,0,0,0
COCC(C)n1c(C)cc(C(=O)COC(=O)CCc2nc3ccccc3c(=O)[nH]2)c1C (stereo unspecified),0,0,0,0,0,0
Cc1nc(Oc2cccc(Cl)c2)c2oc3ccccc3c2n1,-,0,0,0,0,0
CC(=O)N1/C(=C/c2ccc(N(C)C)cc2)C(=O)c2ccccc21,0,0,35.3,0,0,0
Cc1ccc2nc(-c3ccc(N)cc3)sc2c1,0,0,42,-,0,0
O=C(NCCCN1CCOCC1)c1cc(-c2ccccc2)nc2ccccc12,0,0,0,0,0,0
CCCOc1cccc(C(=O)NC(=S)Nc2cccc(NC(=O)c3ccccc3Cl)c2)c1,0,0,0,0,0,0
Cc1c(CN2CCCC(C(=O)Nc3cccc(-n4cccn4)c3)C2)cnn1C (stereo unspecified),0,0,35.8,0,0,0
N#C/C(=C\c1ccco1)c1nc2ccccc2s1,0,0,88,0,0,0
Cc1cc(C)c(NC(=O)COC(=O)C2CCN(c3ccc(C(F)(F)F)cn3)CC2)c(Cl)c1,0,0,35.9,0,0,0
COc1ccc(N(C(=O)c2snc(C(N)=O)c2N)C(C(=O)NCc2ccccc2)c2ccc(O)cc2)cc1OC (stereo unspecified),0,0,0,0,0,0
CCc1nc2ccccc2n1CC(=O)N(C(C)CC)C1CCS(=O)(=O)C1 (stereo unspecified),0,0,46.7,0,0,0
CCN(CC)c1ccc(C2NC(=O)c3ccccc3N2)cc1 (stereo unspecified),0,0,37,-,0,0
CCCCCCn1c(=O)n2n(c1=O)[C@@H]1CN(S(=O)(=O)c3ccc(C)cc3)C[C@]1(O)[C@@H](OC(=O)NCc1ccccc1F)C2,0,0,0,0,0,0
Cc1ccc(NC(=O)Cn2nnc(-c3ccccc3F)n2)c(C)c1,-,0,-,-,0,0
COC(=O)c1cc(NC(=O)CN(c2ccc3c(c2)OCO3)S(C)(=O)=O)ccc1Cl,0,0,36,0,0,0
CCCCCCCCOc1ccc(C2OC34CCCCC3C(C#N)(C#N)C2(C#N)C(=N)O4)cc1 (stereo unspecified),0,-,47.0,-,-,-
SMILES,MT1-MMP act inh,proKLK7 act,SKN-1 block,Neddylation inh,DDE Tn6 FP inh,DDE Tn7 FP inh
COc1ccc(-c2cc(C(F)(F)F)n3nc(N)nc3n2)cc1,0,-,0,-,-,-
Cc1cc(C)n(-c2ccc(C(=O)Oc3ccc4c(c3)OCO4)cc2)n1,0,0,37,0,0,0
COc1ccc(/C=N/Nc2cc(C)nc3c(C)cccc23)cc1,0,0,0,+,0,0
c1ccc(-c2nc(-c3ccccn3)no2)cc1,0,0,0,0,0,0
CN(C)S(=O)(=O)c1ccc(C(=O)Nc2nnc(SCc3ccccc3)s2)cc1,0,0,0,-,0,0
CC1(C)C(=Cc2ccccc2)C(=O)c2ccccc21,0,0,40.6,0,0,0
CCN1C(=S)SC(=O)C1=C1C=C(C)OC(C)=C1,0,0,44.0,0,0,0
Fc1ccccc1-c1nc(-c2ccc(Cl)cc2)no1,0,0,36,0,0,0
N#CC1=C(N)N(c2ccccc2)C(c2ccco2)C1(C#N)C#N (stereo unspecified),0,0,0,+,0,0
O=C(O)COn1c(-c2ccc(Cl)cc2)nc2ccc(Cl)cc21,0,0,0,0,0,0
Cn1ncc2c(NCCc3ccccc3)nc(Cl)nc21,0,0,35,0,0,0
O=C1C(Cl)=C(NCCCO)C(=O)c2ccccc21,0,0,0,0,0,0
O=C(Nc1nc(-c2ccccc2)cs1)c1ccccc1F,0,0,53.2,0,0,0
O=C(CSc1nc2ccccc2c2nc3ccccc3n12)NCc1ccco1,0,0,48,0,0,0
COC(=O)/C(=C/Nc1ccccc1)[N+](=O)[O-],0,0,0,0,0,0
CCOc1ccccc1N(C(=O)c1snc(C(N)=O)c1N)C(C(=O)NCc1ccccc1)c1ccc(O)cc1 (stereo unspecified),0,0,0,+,0,0
CCCCCn1cnc2sc(-c3ccccc3)cc2c1=O,0,0,40,0,0,0
Cc1cccc(OC2CCN(Cc3c(C(=O)N4CCCC4)nc4ccccn34)CC2)c1,0,0,0,0,0,0
CCOC(=O)C1CCCN(C(=O)c2sc3nc(-c4ccc(OC)cc4)cn3c2C)C1 (stereo unspecified),0,0,0,0,0,0
Cc1cc(C)n(-c2nc3ccccc3nc2Nc2ccc3[nH]c(=O)[nH]c3c2)n1,0,0,0,0,0,0
O=[N+]([O-])c1cccc(NC(=S)N2CCc3ccccc3C2)c1,0,0,0,0,0,0
COc1ccc2oc(=O)c(C(=O)Oc3ccc(NC(C)=O)cc3)cc2c1,0,215,0,0,0,0
CCOCC(=O)Nc1ccc(C)c(Cl)c1,-,0,35.5,0,0,0
Cc1ccccc1-n1nc(C)c2cc(C(=O)N3CCN(S(=O)(=O)c4ccc(F)cc4)CC3)sc21,0,0,0,0,0,0
O=C(Nc1nccs1)c1ccccc1N=Cc1ccccc1,0,41.9,0,0,0,0
C=CCSc1nc(-c2ccccc2)c2cc(Cl)ccc2n1,0,0,0,0,0,0

# Screening data deposited in PubChem BioAssay by several laboratories.
